The results in this text go back to ChEMBL document CHEMBL4680104, “Structure-Based Optimization of Small-Molecule Inhibitors for the β-Catenin/B-Cell Lymphoma 9 Protein-Protein Interaction” (J Med Chem, 2018).

Active and inactive are the calls of the source. No cut-off for these calls is given here.

The nature of data set [1]: Drug level in human HCT-116 cells assessed as per million cells at 50 uM incubated for 6 hrs at 4 degC in presence of DMEM media with 10% FBS. It is filed as ADME, cell-based. The following applies: hct-116, 6 h. In short, it runs like this:
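Cells were incubated with 50 μM compound for 6 h in 5 mL DMEM with 10% FBS, at 37 °C or at 4 °C. Cell-bound compound was quantified by a previously described method and expressed as nmol per million cells. The 4 °C incubation was used to estimate binding to the cell membrane through nonspecific association.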

In data set [2] the test system is HCT-116. Kind of data set: Inhibition of protein interaction between full-length beta-catenin (unknown origin) / full-length E-cadherin (unknown origin) in human HCT-116 cells incubated for 24 hrs by co-immunoprecipitation assay. Type of data set: cell-based. Put shortly: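 Intact HCT116 cells at 1 × 10^6/mL were treated with a range of inhibitor concentrations for 24 h. They were then lysed in Tris pH 7.4/NaCl/NP-40/EDTA buffer with protease inhibitors and precleared on A/G agarose. Anti-β-catenin immunoprecipitation ran overnight at 4 °C, with A/G capture for 3 h and five washes. Samples were run on 8% SDS-PAGE and immunoblotted for BCL9 and E-cadherin.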

Data set [3] concerns SW480. Kind of data set: Effect on E-cadherin-bound beta-catenin levels in human SW480 cells at 25 to 100 uM incubated for 24 hrs by Western blot analysis. It is filed as functional, cell-based. The following applies: dose 25-100 µM. In short, it runs like this:
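SW480 cells at 1 × 10^6 cells/mL were treated with a range of inhibitor concentrations for 24 h. Cells were lysed in Tris/NaCl/NP-40/deoxycholate/SDS buffer with protease inhibitors. Lysates were run on 8% SDS-PAGE and blotted to nitrocellulose. Blots were probed overnight at 4 °C for total β-catenin (mostly the E-cadherin-bound pool), active β-catenin (dephosphorylated S37/T41), cyclin D1, c-myc and β-tubulin. Detection used infrared secondary antibodies. Duplicate.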

Turning to `Cl.Cl.O=C(Nc1ccc(O[C@@H]2CCNC2)c(-c2cccc(-c3nn[nH]n3)c2)c1)c1ccc(O[C@H]2CCNC2)c(-c2ccc(F)c(F)c2)c1`, the Drug uptake in data set [1] was 5.1 nmol. Also, in data set [2], the inhibition entry is “inactive”. Besides, in data set [3], the outcome was inactive.
